Experimental data published in ChEMBL document CHEMBL1828528, “Acyclic nucleoside thiophosphonates as potent inhibitors of HIV and HBV replication” (Eur J Med Chem, 2011).
The source made the active and inactive calls. The calls are words filed in the database; no cut-off is given here.

Key:
[1] = tested on: Influenza B virus; assay: Antiviral activity against influenza B virus; assay type: functional, organism-based
[2] = tested on: Punta Toro virus; assay: Antiviral activity against Punta Toro virus infected in african green monkey Vero assessed as inhibition of virus-induced cytopathic effect cells up to 200 uM measured on day 3 post infection by microscopic analysis; assay type: functional, organism-based
Outline: (§1)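 Confluent Vero cell monolayers inoculated with 100 CCID50 of virus. Compound added after 1–2 h adsorption, tested up to 200 μM. Microscopic CPE scoring on day 3 post infection versus untreated controls.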

[3] = tested on: Human alphaherpesvirus 2; assay: Antiviral activity against Herpes simplex virus type 2 G infected in HEL cells assessed as inhibition of virus-induced cytopathic effect; assay type: functional, organism-based; conditions: Human alphaherpesvirus 2, strain G
Outline: (§2)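 Confluent HEL cell monolayers inoculated with 100 CCID50 of virus. Compounds added after a 1–2 h adsorption period. Virus-induced cytopathic effect scored microscopically at 3 days post infection as % of untreated controls. EC50 derived from graphical plots.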

[4] = Cytotoxicity against human HEL cells assessed as alteration in cellular morphology by microscopic analysis; assay type: cell-based
Outline: (§3)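 Uninfected confluent Vero, CrFK, HEL or HeLa cultures incubated with serial compound dilutions (up to 200 μM) for the same period as the antiviral assays. Minimal toxic concentration is the lowest giving microscopically detectable alteration of cell morphology.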

[5] = tested on: Vaccinia virus; assay: Antiviral activity against Vaccinia virus infected in HEL cells assessed as inhibition of virus-induced cytopathic effect; assay type: functional, organism-based; conditions: Orthopoxvirus vaccinia; outline: as §2
[6] = tested on: Human immunodeficiency virus 1; assay: Antiviral activity against HIV1 clade A isolate 4113 infected in human H9 cells assessed as inhibition of viral replication; assay type: functional, organism-based; conditions: Human immunodeficiency virus 1, clade A isolate 4113, H9
Outline: (§4)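 H9 cells infected with HIV-1 clinical isolates of clades A, B, C, D, A/E, F and G, in the presence of graded compound concentrations. EC50 is the concentration reducing viral replication by 50%.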

[7] = tested on: Human immunodeficiency virus 2; assay: Antiviral activity against 100 TCID50 wild-type Human immunodeficiency virus type 2 ROD infected in C8166 cells assessed as inhibition of syncytia formation after 4 days by microscopic analysis; assay type: functional, organism-based; conditions: Human immunodeficiency virus 2, ISOLATE ROD, C8166, 96 h
[8] = tested on: Human immunodeficiency virus 1; assay: Antiviral activity against HIV1 clade F isolate 2338 infected in human H9 cells assessed as inhibition of viral replication; assay type: functional, organism-based; conditions: Human immunodeficiency virus 1, clade F isolate 2338, H9; outline: as §4
[9] = tested on: Hepatitis B virus; assay: Antiviral activity against Hepatitis B virus infected in human HepAD38 cells assessed as reduction in viral DNA level after 6 days by real time quantitative PCR analysis; assay type: functional, organism-based; conditions: HePAD38, 144 h
Outline: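 Tetracycline-regulated HepAD38 cells (5 × 10^5) induced after 2–3 days by PBS wash and feeding with medium lacking tetracycline and G418, with or without compound. Medium changed at day 3. Intracellular HBV DNA quantified by TaqMan Q-PCR at day 6 post induction against a full-genome plasmid standard curve, expressed as % of untreated. Actives retested.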

[10] = Stability of compound in presence of CEM-SS cell extract assessed as compound degradation after 24 hrs by HPLC analysis; assay type: physicochemical; conditions: human, read-out: Activity
Outline: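 Compound diluted to 0.1 mM final in one of two media and incubated at 37 °C: RPMI-1640 with 10% heat-inactivated FCS, or CEM-SS cell extract (soluble proteins 3 mg/mL in 10 mM Tris-HCl pH 7.4, 140 mM KCl). Aliquots were taken over time, frozen at −80 °C, then run on C18 reverse-phase HPLC with on-line filtration, TEAB/acetonitrile gradient and 260 nm detection. Degradation products were identified by co-injection.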

[11] = Cytotoxicity against […]-activated human H9 cells on day 7 by MTT assay; assay type: cell-based
Outline: (§5)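 Uninfected PHA-P-activated PBMC and H9 cells exposed to graded compound concentrations. Viability by MTT on day 7. CC50 from quadratic fit of % viability against concentration; triplicates.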

[12] = Half life of the compound in complete culture medium by HPLC analysis; assay type: physicochemical
Outline: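 Compound diluted to 0.1 mM final in RPMI-1640 with 10% heat-inactivated FCS and incubated at 37 °C up to 24 h. Timed aliquots frozen at −80 °C, then analysed by reverse-phase HPLC with on-line filtration: C18 column, triethylammonium bicarbonate pH 7.5/acetonitrile gradient, detection at 260 nm. Half-life calculated.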

[13] = tested on: Human alphaherpesvirus 1; assay: Antiviral activity against TK-deficient and ACR-resistant Herpes simplex virus type 1 KOS infected in HEL cells assessed as inhibition of virus-induced cytopathic effect; assay type: functional, organism-based; conditions: Human alphaherpesvirus 1, KOS; outline: as §2
[14] = tested on: Vero; assay: Cytotoxicity against african green monkey Vero cells up to 200 uM; assay type: cell-based; conditions: chlorocebus sabaeus; outline: as §3
[15] = tested on: Human immunodeficiency virus 1; assay: Antiviral activity against 6250 TCID50 wild type HIV1 LAI infected in human H9 cells assessed as reduction in viral replication measured on day 7 post infection by reverse transcriptase activity; assay type: functional, organism-based; conditions: Human immunodeficiency virus 1, LAI, H9, 168 h
Outline: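 H9 cells in RPMI-1640/10% FCS given graded compound concentrations, then infected with a high inoculum of 6250 TCID50 HIV-1 LAI. Supernatant reverse transcriptase activity measured on day 7 post infection. EC50 taken as the concentration giving 50% reduction of viral replication.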

[16] = Cytotoxicity against human HuH7 cells; assay type: cell-based; conditions: Huh-7 cells
[17] = tested on: Human immunodeficiency virus 1; assay: Antiviral activity against HIV1 clade A/E isolate 2165 infected in human H9 cells assessed as inhibition of viral replication; assay type: functional, organism-based; conditions: Human immunodeficiency virus 1, clade A/E isolate 2165, H9; outline: as §4
[18] = tested on: Respiratory syncytial virus; assay: Antiviral activity against Respiratory syncytial virus infected in HeLa cells assessed as inhibition of virus-induced cytopathic effect up to 200 uM measured on day 3 post infection by microscopic analysis; assay type: functional, organism-based
Outline: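 HeLa monolayers at confluency infected with 100 CCID50 of virus. Compound dilutions up to 200 μM added after 1–2 h adsorption. Cytopathic effect recorded microscopically on day 3 relative to untreated controls.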

[19] = tested on: Human respirovirus 3; assay: Antiviral activity against Parainfluenza virus 3 infected in african green monkey Vero cells assessed as inhibition of virus-induced cytopathic effect up to 200 uM measured on day 3 post infection by microscopic analysis; assay type: functional, organism-based; outline: as §1
[20] = tested on: Human immunodeficiency virus 1; assay: Antiviral activity against HIV1 clade C isolate 2914 infected in human H9 cells assessed as inhibition of viral replication; assay type: functional, organism-based; conditions: Human immunodeficiency virus 1, clade C isolate 2914, H9; outline: as §4
[21] = tested on: Mammalian orthoreovirus 1; assay: Antiviral activity against Reovirus 1 infected in african green monkey Vero cells assessed as inhibition of virus-induced cytopathic effect up to 200 uM measured on day 3 post infection by microscopic analysis; assay type: functional, organism-based; outline: as §1
[22] = Cytotoxicity against […]-activated human PBMC on day 7 by MTT assay; assay type: cell-based; outline: as §5
[23] = Cytotoxicity against feline kidney CRFK cells up to 200 uM; assay type: cell-based, Felis catus; conditions: cat; outline: as §3
[24] = tested on: Influenza A virus; assay: Antiviral activity against influenza A virus; assay type: functional, organism-based
[25] = tested on: Human immunodeficiency virus 1; assay: Antiviral activity against HIV1 clade D isolate 1649 infected in human H9 cells assessed as inhibition of viral replication; assay type: functional, organism-based; conditions: Human immunodeficiency virus 1, clade D isolate 1649, H9; outline: as §4
[26] = tested on: Human immunodeficiency virus 1; assay: Antiviral activity against HIV1 clade B isolate 1722 infected in human H9 cells assessed as inhibition of viral replication; assay type: functional, organism-based; conditions: Human immunodeficiency virus 1, clade B isolate 1722, H9; outline: as §4
[27] = tested on: Human immunodeficiency virus 1; assay: Antiviral activity against HIV1 clade B isolate 2056 infected in human H9 cells assessed as inhibition of viral replication; assay type: functional, organism-based; conditions: Human immunodeficiency virus 1, clade B isolate 2056, H9; outline: as §4

Compound | Activity [1] | inhibition [2] | EC50 [3] [µM] | MCC [4] [µM] | EC50 [5] [µM] | EC50 [6] [µM] | EC50 [7] [µM] | EC50 [8] [µM] | EC50 [9] [µM] | metabolised at 24 h [10] [%] | CC50 at 7 day [11] [µM] | half-life [12] [h] | EC50 [13] [µM] | Activity [14] | EC50 [15] [µM] | CC50 [16] [µM] | EC50 [17] [µM] | inhibition [18] | inhibition [19] | EC50 [20] [µM] | further results
C[C@H](Cn1cnc2c(N)ncnc21)OCP(=O)([O-])[S-].[Na+].[Na+] (some centres undefined) | inactive | inactive | 48 | > 200 | 80 | 4.49 | 7.9 | 0.2 | 2.8 | < 1 | > 100 | > 24 | 80 | Non-toxic | 9.7 | > 150 | 0.34 | inactive | inactive | 0.38 | inhibition [21]: inactive; CC50 at 7 day [22]: > 100 µM; Activity [23]: Non-toxic; Activity [24]: inactive; EC50 [25]: 0.71 µM; EC50 [26]: 0.51 µM; EC50 [27]: 0.45 µM
Nc1ncnc2c1ncn2CCOCP(=O)([O-])[S-].[Na+].[Na+] (centres undefined) | inactive | inactive | 24 | > 200 | 84 | 1.64 | 23 | 0.22 | 3 | < 1 | > 30 | > 24 | 24 | Non-toxic | 17 | > 150 | 0.3 | inactive | inactive | 0.49 | inhibition [21]: inactive; CC50 at 7 day [22]: > 30 µM; Activity [23]: Non-toxic; Activity [24]: inactive; EC50 [25]: 2.77 µM; EC50 [26]: 2.8 µM; EC50 [27]: 3.41 µM
